Published values from different studies.
Each line is one published result; the experiments were not run side by side.
Target: Atypical kinase COQ8B, mitochondrial (COQ8B, Homo sapiens, UniProt Q96D53)
Residues used in one study (Q96D53 1-544): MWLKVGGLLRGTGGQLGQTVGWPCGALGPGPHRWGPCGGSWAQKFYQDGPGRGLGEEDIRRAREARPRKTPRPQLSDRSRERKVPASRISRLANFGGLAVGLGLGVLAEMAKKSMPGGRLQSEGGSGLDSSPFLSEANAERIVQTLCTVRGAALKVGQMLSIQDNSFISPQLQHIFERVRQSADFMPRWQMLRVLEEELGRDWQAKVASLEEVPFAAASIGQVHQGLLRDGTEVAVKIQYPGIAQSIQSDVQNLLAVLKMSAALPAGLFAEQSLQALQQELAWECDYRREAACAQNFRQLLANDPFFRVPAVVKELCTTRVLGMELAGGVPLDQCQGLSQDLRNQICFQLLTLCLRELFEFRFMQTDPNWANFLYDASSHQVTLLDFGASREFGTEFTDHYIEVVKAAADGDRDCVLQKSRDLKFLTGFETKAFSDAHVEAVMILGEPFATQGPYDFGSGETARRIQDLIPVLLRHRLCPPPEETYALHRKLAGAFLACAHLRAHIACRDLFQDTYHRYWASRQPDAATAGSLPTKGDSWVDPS

| Compound | effect on | technique | concentration | remaining binding |
| --- | --- | --- | --- | --- |
| O=C(c1ccc(Nc2ncc(Cl)c(-c3cc4ccccc4s3)n2)cc1)N1CCC(N2CCCC2)CC1 | binding | competition with immobilised ligand | 1 µM | 44% |
| CNC(=O)Nc1ccc2c(c1)[C@@]1(CC2)OC(=O)N(CC(=O)N(Cc2ccc(F)cc2)[C@@H](C)C(F)(F)F)C1=O | cell-free assay | competition with immobilised ligand | 1 µM | 95% |
| C[C@H]1CCN(c2nccc(-c3cnn4ncccc34)n2)C1 | binding |  | 1 µM | 92% |
| C[C@@H]1CN(c2cc(-c3nn(C)c4ccc(OC5(C)CC5)cc34)ncn2)C[C@H](C)O1 | cell-free assay | competition with immobilised ligand | 1 µM | 100% |
| CN(CCCC(F)(F)F)c1nccc(-c2cnn3ncccc23)n1 | binding |  | 1 µM | 84% |
| O=C(NS(=O)(=O)c1ccc(NCC2CCOCC2)c([N+](=O)[O-])c1)c1ccc(N2CCN(Cc3ccc(C(F)(F)F)cc3-c3ccc(Cl)cc3)CC2)cc1Oc1cnc2[nH]ccc2c1 | cell-free assay | competition with immobilised ligand | 1 µM | 90% |
| CCN1CCN(Cc2ccc(C(=O)Nc3ccc(C)c(Oc4ccc5c(c4)CC(=O)N5)c3)cc2C(F)(F)F)CC1 | binding | competition with immobilised ligand | 1 µM | 80% |
| O=C(NCC1CCOCC1)c1n[nH]cc1NC(=O)c1c(F)cccc1F | binding | competition with immobilised ligand | 1 µM | 85% |
| Cc1nc(N2CC[C@@H](O)C2)ncc1-c1cc(C(F)(F)F)cc2[nH]ncc12 | cell-free assay | competition with immobilised ligand | 1 µM | 100% |
| COc1cnc(Nc2cccc(S(N)(=O)=O)c2)nc1N1CCN(c2ccccc2)CC1 | binding | competition with immobilised ligand | 1 µM | 85% |
| COc1ncc2cc3ccccc3nc2c1C#N | cell-free assay | competition with immobilised ligand | 5 µM | 100% |
| CCS(=O)(=O)c1cc2cc(C[C@@](O)(CC(C)(C)c3ccc(F)cc3C(N)=O)C(F)(F)F)[nH]c2cn1 | cell-free assay | competition with immobilised ligand | 1 µM | 100% |
| N[C@@H]1CCN(c2nccc(-c3cnn4ncccc34)n2)C1 | binding |  | 1 µM | 100% |
| CS(=O)(=O)N1CCCC(NC(=O)[C@H](CCC2CCCCC2)NC(=O)c2ccc(CNC(=O)c3cnc4ccccn34)cc2)C1 (stereo partly shown) | cell-free assay | competition with immobilised ligand | 0.1 µM | 100% |
| CN(C)c1ncc(F)c(-c2cnn3ncccc23)n1 | binding |  | 1 µM | 73% |
| O=C(NCCCN1CCOCC1)c1ccc(Nc2ncc(Cl)c(-c3ccc(Cl)s3)n2)cc1 | binding | competition with immobilised ligand | 1 µM | 34% |
| c1cnn2ncc(-c3ccnc(N4CCC45COC5)n3)c2c1 | binding |  | 1 µM | 100% |
| c1cncc(-c2cccc(Nc3nccc(NC4CCCCC4)n3)c2)c1 | binding | competition with immobilised ligand | 10 µM | 24% |
| COc1ccnn2ncc(-c3ccnc(N(C)C)n3)c12 | binding |  | 1 µM | 96% |
| O=C(c1ccc(Nc2nccc(-c3cc4ccccc4s3)n2)cc1)N1CCC(N2CCCC2)CC1 | binding | competition with immobilised ligand | 1 µM | 90% |
| CN(C)c1nccc(-c2cnn3ncccc23)n1 | binding |  | 1 µM | 100% |
| CNC(=O)[C@@H]1CC[C@@H](n2c(-c3ccc4cnccc4c3)nc3ccc(C(=O)NCc4cccc(C(N)=O)c4)cc32)C1 | binding | competition with immobilised ligand | 1 µM | 99% |
